Data taken from ChEMBL document CHEMBL4406867, “Synthesis and antidepressant effect of novel aralkyl piperazine and piperidine derivatives targeting SSRI/5-HT1A/5-HT7” (Bioorg Med Chem Lett, 2019).

What was measured:
[1] = Half life in rat liver microsomes at 1 uM in presence of NADPH generating system measured for 10 to 90 mins by LC-MS/MS analysis; format: ADME, Microsome
Outline: (§1)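 Rat liver microsomes; stability expressed as t1/2 (min) and intrinsic clearance (μL/min/mg).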

[2] = molecular target: T1, 5-hydroxytryptamine receptor 7 (Homo sapiens, UniProt P34969); test: Displacement of [3H]-LSD from 5HT7 receptor (unknown origin) expressed in CHO cell membranes at 10 uM incubated for 120 mins by scintillation counting method relative to control
T1 sequence (P34969 whole entry): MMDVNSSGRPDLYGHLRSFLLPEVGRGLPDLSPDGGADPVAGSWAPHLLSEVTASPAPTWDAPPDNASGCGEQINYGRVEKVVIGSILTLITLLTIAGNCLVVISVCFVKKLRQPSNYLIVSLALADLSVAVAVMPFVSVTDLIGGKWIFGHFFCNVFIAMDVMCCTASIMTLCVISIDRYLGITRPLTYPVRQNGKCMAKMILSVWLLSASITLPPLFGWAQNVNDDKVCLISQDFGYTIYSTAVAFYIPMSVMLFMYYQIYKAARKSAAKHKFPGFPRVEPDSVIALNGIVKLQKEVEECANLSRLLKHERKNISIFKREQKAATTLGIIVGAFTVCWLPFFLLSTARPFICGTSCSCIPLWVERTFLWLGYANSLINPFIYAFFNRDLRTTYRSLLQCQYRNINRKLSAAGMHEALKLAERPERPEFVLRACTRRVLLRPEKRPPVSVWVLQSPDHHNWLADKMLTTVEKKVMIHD
Outline: (§2)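 Single-concentration screen at 10 μM, reported as percent inhibition; 5-HT1A by [3H]-8-OH-DPAT displacement from HEK-293 membrane homogenates, 5-HT7 by [3H]-LSD displacement from CHO membrane homogenates, SERT by [3H]-5-HT uptake into rat brain synaptosomes.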

[3] = Clearance in rat liver microsomes at 1 uM in presence of NADPH generating system measured for 10 to 90 mins by LC-MS/MS analysis; format: ADME, Microsome; outline: as §1
[4] = molecular target: Sodium-dependent serotonin transporter (Rattus norvegicus) (UniProt P31652); test: Inhibition of rat synaptosomes 5HT transporter assessed as reduction in [3H]serotonin reuptake at 10 uM incubated for 15 mins by scintillation counting method relative to control; format: subcellular; outline: as §2
Sequence of Sodium-dependent serotonin transporter (Rattus norvegicus) (P31652 whole entry): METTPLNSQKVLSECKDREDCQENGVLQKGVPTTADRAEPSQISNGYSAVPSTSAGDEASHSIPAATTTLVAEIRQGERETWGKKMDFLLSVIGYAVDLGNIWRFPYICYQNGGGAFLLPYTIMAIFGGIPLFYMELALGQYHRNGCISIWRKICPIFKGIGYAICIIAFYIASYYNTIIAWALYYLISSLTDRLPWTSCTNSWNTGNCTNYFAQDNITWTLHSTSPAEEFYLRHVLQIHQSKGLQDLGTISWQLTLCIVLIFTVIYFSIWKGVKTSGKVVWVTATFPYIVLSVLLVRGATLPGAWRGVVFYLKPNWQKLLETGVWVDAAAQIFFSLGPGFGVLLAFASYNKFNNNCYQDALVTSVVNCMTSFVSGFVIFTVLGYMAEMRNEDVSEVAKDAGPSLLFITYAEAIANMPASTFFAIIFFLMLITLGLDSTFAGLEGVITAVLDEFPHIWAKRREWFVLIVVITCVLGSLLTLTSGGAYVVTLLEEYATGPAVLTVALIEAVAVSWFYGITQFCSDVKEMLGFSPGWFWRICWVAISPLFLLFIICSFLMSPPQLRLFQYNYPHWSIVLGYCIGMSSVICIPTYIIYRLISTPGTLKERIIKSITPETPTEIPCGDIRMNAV

[5] = molecular target: T2, 5-hydroxytryptamine receptor 1A (Homo sapiens) (UniProt P08908); test: Displacement of [3H]-8-OH-DPAT from 5HT1A receptor (unknown origin) expressed in HEK293 cells membranes at 10 uM incubated for 60 mins by scintillation counting method relative to control; format: cell membranes; outline: as §2
T2 sequence (whole entry): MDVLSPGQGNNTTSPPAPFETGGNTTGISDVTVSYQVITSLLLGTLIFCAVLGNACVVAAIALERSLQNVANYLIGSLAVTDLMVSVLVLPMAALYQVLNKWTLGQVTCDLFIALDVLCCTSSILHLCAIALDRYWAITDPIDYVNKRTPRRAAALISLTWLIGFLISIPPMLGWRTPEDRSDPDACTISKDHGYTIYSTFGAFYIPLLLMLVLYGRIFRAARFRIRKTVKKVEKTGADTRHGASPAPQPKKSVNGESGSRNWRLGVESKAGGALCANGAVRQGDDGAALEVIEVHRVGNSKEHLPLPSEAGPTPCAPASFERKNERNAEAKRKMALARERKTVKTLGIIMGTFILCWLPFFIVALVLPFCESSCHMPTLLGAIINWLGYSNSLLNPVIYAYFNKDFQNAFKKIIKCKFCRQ

[6] = molecular target: Sodium-dependent serotonin transporter (Rattus norvegicus, UniProt P31652); test: Inhibition of rat synaptosomes 5HT transporter assessed as reduction in [3H]serotonin reuptake incubated for 15 mins by scintillation counting method; format: subcellular
Sequence of Sodium-dependent serotonin transporter (P31652 whole entry): as the sequence (P31652 whole entry) above

[7] = molecular target: T1, 5-hydroxytryptamine receptor 7; test: Displacement of [3H]-LSD from 5HT7 receptor (unknown origin) expressed in CHO cell membranes incubated for 120 mins by scintillation counting method
[8] = molecular target: T3, 5-hydroxytryptamine receptor 1A (Homo sapiens, UniProt P08908); test: Displacement of [3H]-8-OH-DPAT from 5HT1A receptor (unknown origin) expressed in HEK293 cells membranes incubated for 60 mins by scintillation counting method; format: cell membranes
T3 sequence (P08908 whole entry): T2 sequence (whole entry)

[9] = Half life in human liver microsomes at 1 uM in presence of NADPH generating system measured for 10 to 90 mins by LC-MS/MS analysis; format: ADME, Microsome
Outline: (§3)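 Human liver microsomes; metabolic stability as half-life (min) and clearance (μL/min/mg).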

[10] = Clearance in human liver microsomes at 1 uM in presence of NADPH generating system measured for 10 to 90 mins by LC-MS/MS analysis; format: ADME, Microsome; outline: as §3
Mus musculus [11] = test: Antidepressant activity in ICR mouse assessed as decrease in immobility time at 40 mg/kg, po administrated for daily for 7 days measured 1 hr post last dose by forced swim test relative to control; format: functional; design: scale not given: the % may be the effect or the level left
Outline: (§4)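 Male ICR mice dosed orally once daily for 7 days at 10, 20 or 40 mg/kg/day; immobility time scored in forced swim test against vehicle group; n = 10 per group, mean ± SEM.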

Mus musculus [12] = test: Antidepressant activity in ICR mouse assessed as decrease in immobility time at 40 mg/kg, po administrated for daily for 7 days measured 1 hr post last dose by tail suspension test relative to control; format: functional; design: scale not given: the % may be the effect or the level left
Outline: (§5)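 Male ICR mice given oral doses once daily for 7 days (10, 20, 40 mg/kg/day); immobility time recorded in tail suspension test versus control group.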

Mus musculus [13] = test: Antidepressant activity in ICR mouse assessed as decrease in immobility time at 10 mg/kg, po administrated for daily for 7 days measured 1 hr post last dose by forced swim test relative to control; format: functional; design: scale not given: the % may be the effect or the level left; outline: as §4
Mus musculus [14] = test: Antidepressant activity in ICR mouse assessed as decrease in immobility time at 20 mg/kg, po administrated for daily for 7 days measured 1 hr post last dose by tail suspension test relative to control; format: functional; design: scale not given: the % may be the effect or the level left; outline: as §5
Mus musculus [15] = test: Antidepressant activity in orally dosed ICR mouse assessed as decrease in immobility time measured 1 hr post last dose by forced swim test; format: functional, organism-based; outline: as §4
Mus musculus [16] = test: Antidepressant activity in orally dosed ICR mouse assessed as decrease in immobility time measured 1 hr post last dose by tail suspension test; format: functional, organism-based; outline: as §5
[17] = molecular target: T1, 5-hydroxytryptamine receptor 7; format: functional
[18] = molecular target: T3, 5-hydroxytryptamine receptor 1A; test: Agonist activity at human recombinant 5HT1A receptor (unknown origin) stably expressed in CHO-K1 incubated for 30 mins by [35S]GTPgammaS binding assay; format: functional
Mus musculus [19] = test: Antidepressant activity in ICR mouse assessed as decrease in immobility time at 10 mg/kg, po administrated for daily for 7 days measured 1 hr post last dose by tail suspension test relative to control; format: functional; design: scale not given: the % may be the effect or the level left; outline: as §5
Mus musculus [20] = test: Antidepressant activity in ICR mouse assessed as decrease in immobility time at 20 mg/kg, po administrated for daily for 7 days measured 1 hr post last dose by forced swim test relative to control; format: functional; design: scale not given: the % may be the effect or the level left; outline: as §4

Compound | half-life at 1 µM [1] | CLH [3] | IC50 [6] | Ki [7] | Ki [8] | also measured
Fc1ccc(N2CCN(CCCc3c[nH]c4ccc(F)cc34)CC2)c(-c2cccnc2)c1 | 5.8 min | 240 µL/min/mg | – | – | – | inhibition [2]: 100%; inhibition [4]: 104%; inhibition [5]: 99.1%
Cn1cc(-c2cc(F)ccc2N2CCN(CCCc3c[nH]c4ccc(F)cc34)CC2)cn1 | 9.5 min | 146 µL/min/mg | 2.7 nM | – | – | –
Fc1ccc(N2CCN(CCCc3c[nH]c4ccc(F)cc34)CC2)c(-c2cncnc2)c1 | 6.6 min | 209 µL/min/mg | – | – | – | inhibition [2]: 90.9%; inhibition [4]: 102%; inhibition [5]: 98.8%
Fc1ccc(C2CCN(CCCc3c[nH]c4ccc(F)cc34)CC2)c(-c2ccsc2)c1 | 18.3 min | 75.6 µL/min/mg | 14 nM | – | – | –
Fc1ccc2c(C3CCN(CCCc4c[nH]c5ccc(F)cc45)CC3)noc2c1 | 4.6 min | 301 µL/min/mg | 0.92 nM | – | – | inhibition [2]: 99.8%; inhibition [5]: 101%
Fc1ccc(N2CCN(CCCc3c[nH]c4ccc(F)cc34)CC2)c(-c2cc[nH]c2)c1 | – | – | – | – | – | inhibition [2]: 99.1%; inhibition [4]: 78.9%; inhibition [5]: 97.4%
Fc1ccc(N2CCN(CCCc3c[nH]c4ccc(F)cc34)CC2)c(-c2ccsc2)c1 | 24.5 min | 56.5 µL/min/mg | 4 nM | 2 nM | 8.4 nM | –
Fc1ccc(N2CCN(CCCc3c[nH]c4ccc(F)cc34)CC2)c(-c2ccoc2)c1 | 10.3 min | 134 µL/min/mg | 3 nM | 11 nM | 15 nM | –
COc1ccc2[nH]c([S+]([O-])Cc3ncc(C)c(OC)c3C)nc2c1 (stereo not given) [OMEPRAZOLE] | – | 163 µL/min/mg | – | – | – | –
Fc1ccc(N2CCN(CCCc3c[nH]c4ccc(F)cc34)CC2)c(-c2cn[nH]c2)c1 | 7.2 min | 192 µL/min/mg | 1.3 nM | 0.9 nM | 6.3 nM | –
Cc1ccc(Sc2ccccc2N2CCNCC2)c(C)c1 [VORTIOXETINE] | – | 153 µL/min/mg | – | – | – | half-life at 1 µM [9]: 214 min; CLH [10]: 6.47 µL/min/mg; Activity (Mus musculus [11]): 35%
Fc1ccc(C2CCN(CCCc3c[nH]c4ccc(F)cc34)CC2)c(-c2ccccc2)c1 | 48.6 min | 28.5 µL/min/mg | 14 nM | – | – | Activity (Mus musculus [12]): 43%; Activity (Mus musculus [13]): 29%; Activity (Mus musculus [14]): 35%; Activity (Mus musculus [15]): Dose-dependent effect; half-life at 1 µM [9]: 49.9 min; Activity (Mus musculus [16]): Dose-dependent effect; IC50 [17]: 650 nM; EC50 [18]: 1180 nM; CLH [10]: 27.8 µL/min/mg; Activity (Mus musculus [19]): 28%; Activity (Mus musculus [11]): 43%; Activity (Mus musculus [20]): 47%
Fc1ccc2[nH]cc(CCCCN3CCN(c4nsc5ccccc45)CC3)c2c1 | 3.4 min | 403 µL/min/mg | 7.08 nM | – | – | inhibition [2]: 98.5%; inhibition [5]: 101%
N#Cc1ccc2[nH]cc(CCCCN3CCN(c4ccc5oc(C(N)=O)cc5c4)CC3)c2c1 [VILAZODONE] | 28.5 min | 48.6 µL/min/mg | – | 3900 nM | – | Activity (Mus musculus [12]): 60%; half-life at 1 µM [9]: 53.3 min; CLH [10]: 26 µL/min/mg
Fc1ccc2[nH]cc(CCCN3CCN(c4nsc5ccccc45)CC3)c2c1 | 3.5 min | 397 µL/min/mg | 1.1 nM | 2.2 nM | 1.6 nM | –
Fc1ccc(N2CCN(CCCc3c[nH]c4ccc(F)cc34)CC2)c(-c2cccs2)c1 | – | – | 21 nM | 11 nM | 38 nM | –
COc1ccc2c(c1)[C@]13CCCC[C@@H]1[C@H](C2)N(C)CC3 [DEXTROMETHORPHAN] | – | – | – | – | – | half-life at 1 µM [9]: 44.7 min; CLH [10]: 31 µL/min/mg
Fc1ccc2[nH]cc(CCN3CCN(c4nsc5ccccc45)CC3)c2c1 | 3.1 min | 452 µL/min/mg | 23 nM | 0.99 nM | 1.6 nM | –
